# Measurements reported in ChEMBL document CHEMBL4513216, “Probing the Open Global Health Chemical Diversity Library for Multistage-Active Starting Points for Next-Generation Antimalarials” (ACS Infect Dis, 2020).
# Assay: Toxicity liver stage against HepG2, at 10uM
# Format: cell-based
# Design: test concentration 10 uM, cell line HepG2-A16-CD81EGFP
# Details: human, HepG2-A16-CD81EGFP cells; read-out: INHIBITION
# Summary of the method: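 Uninfected HepG2-A16-CD81EGFP cells, 3 × 10^3 per well, 1536-well, plated on prespotted compound at 10 μM final, parasite-free screening media added to match infected plates; puromycin 10 μM positive, DMSO 0.5% negative; run in parallel with 48 h PbLuc assay at 37 °C, 5% CO2; viability by CellTiter-Glo luminescence, normalized to controls.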
row,Compound,cytotoxicity at 10 µM
1,Cc1ccc(-n2ncc(C(=O)NC3CC(C)(C)NC(C)(C)C3)c2N)cc1,-4.2%
2,O=C(CNC(=O)N1CCN(c2cccc(Cl)c2)CC1)Nc1ccccn1,-0.74%
3,COCCn1ccc(=O)c(OCC(=O)Nc2cccc(Cl)c2)c1C,2.16%
4,NC(=O)Cn1c(CO)cnc1SCC(=O)NCc1ccccc1Cl,-4.24%
5,CCOC(=O)CCC(=O)N1CCC(Oc2ncccc2Cl)CC1,-5.57%
6,O=C1CCC2(CCCN(C(=O)Cc3ccccn3)C2)N1 (stereo unspecified),4%
7,O=C(CC1CC1)N1CCC2(COCc3cnc(-c4ccccc4)nc32)C1 (stereo unspecified),2.02%
8,COCCNC(=O)Cn1c(-c2ccc(F)cc2)nc(C)c(CCO)c1=O,-15%
9,CC/N=c1\nc(NCC)nc2n1C(O)(Nc1cc(C)ccc1C)CS2 (stereo unspecified),10.3%
10,Oc1nc(N2CCOCC2)nc2nccc(-c3ccccn3)c12,7.52%
11,O=C1CC(c2ccncc2)c2c(c(C(=O)O)cn2-c2ccc(F)cc2)N1 (stereo unspecified),10.1%
12,O=C(NC[C@H]1OC[C@@H]2CCN(C(=O)c3ccco3)C[C@@H]21)C1CC1,-6.2%
13,O=C(c1ccco1)N1CCC2(CCOC2)C1 (stereo unspecified),-3.65%
14,CCN(CC)C(=O)c1nnc2ccc(N3CCOCC3)cc2n1,5.37%
15,Cc1ncc(C(=O)N2CC(C(=O)N3CCOCC3)C2)c(C)n1,3.54%
16,CNC(=O)c1ccc(C2CN(C(=O)c3c[nH]nc3C)CCO2)nc1 (stereo unspecified),-19.3%
17,CC(C)(CNC(=O)Nc1ccc(S(=O)(=O)C(F)F)cc1)N1CCOCC1,4.44%
18,Cc1ccc(-n2cc(C(=O)NCc3nnc4n3CCCCC4)nn2)cc1,-3.32%
19,N#Cc1cc(F)ccc1NCc1ccc(Cn2cncn2)cc1,8.75%
20,CCN(CC)C(=O)C1(NCc2nc(C)c(C)o2)CCCCC1,2.5%
21,O=C(NC1(C(=O)O)CCCCC1)C1Cc2ccccc2O1 (stereo unspecified),10.9%

row,Compound,cytotoxicity at 10 µM
1,CC1COCCN1C(=O)COc1cccc(Oc2ccccn2)c1 (stereo unspecified),-5.15%
2,CN(C1CCCCC1)S(=O)(=O)NCC1Cc2ccccc2O1 (stereo unspecified),4.19%
3,CSc1ncccc1C(=O)NC(C)c1cccc(N2CCOC2=O)c1 (stereo unspecified),-9.05%
4,CC(C)n1cnnc1CNC(=O)c1cnn(-c2ccccc2)c1,11.9%
5,Cc1nc(-c2ccc(S(=O)(=O)N3CCC=C(F)C3)cc2)co1,13.4%
6,CCN(CC)C1CCN(C(=O)NCc2cccc(-n3ccnc3)c2)C1 (stereo unspecified),-4.45%
7,Cn1cc(C(=O)CC2CCCN2C(=O)c2ccn3ccnc3c2)cn1 (stereo unspecified),-5.81%
8,COCC1CCN(CCCc2cccc(OC)c2)CC1,-11%
9,Cc1nn(C)c(C)c1C(=O)NCc1cc(N(C)C)nc2ccccc12,-1.08%
10,CC(NC(=O)c1ccnc(C2CC2)n1)C1(N2CCOCC2)CCCC1 (stereo unspecified),4.21%
11,CC(C)(C)c1n[nH]c(C2CN(C(=O)c3cc(C4CC4)[nH]n3)CCO2)n1 (stereo unspecified),-7.2%
12,CC(C)CC(CCO)CNC(=O)N1CCC1(C)C (stereo unspecified),-3.25%
13,CCOc1ccccc1C(CC(=O)O)NC(C)=O (stereo unspecified),-4.19%
14,Cc1nn(C)c(C)c1OCC(=O)N1CCC(O)(C(F)(F)F)CC1,-5.09%
15,Cc1ccc(F)c(OC2CCCN(c3cnn(C)c3)C2=O)c1 (stereo unspecified),-6.43%
16,CC(Cn1cncn1)NC(=O)Nc1ccc(F)cc1OCC1CC1 (stereo unspecified),4.34%
17,N#CCCN(c1ccccc1)S(=O)(=O)CC1CCCCO1 (stereo unspecified),-4.69%
18,CC(C)Cc1ccc(S(=O)(=O)NCCCN2CCNC(=O)C2)cc1,-4.36%
19,O=C(NCc1ccccn1)Nc1ccc2[nH]nnc2c1,6.77%
20,CC(C)(C)CN(CCC#N)C(=O)Cc1ccc(-n2cnnn2)cc1,1.18%
21,CN(C)c1ccc(NC(=O)NCc2ccc(Cl)s2)cn1,6.43%

row,Compound,cytotoxicity at 10 µM
1,Cn1cnc2c1CCN(Cc1c(Cl)ccc3cccnc13)C2,5.55%
2,CC(C)OCCCNC(=O)N(C)C(C)c1ccc(-n2cncn2)cc1 (stereo unspecified),4.08%
3,CC(O)CN1CCN(CCOCC(F)(F)F)CC1 (stereo unspecified),-3.51%
4,CC(=O)N(C)CC(=O)Nc1ccc(C)cc1OCc1ccccc1,2.22%
5,CN1CCC(CNC(=O)c2cccc(NC(N)=O)c2)c2ccccc21 (stereo unspecified),3.86%
6,Cc1sc(CNS(N)(=O)=O)nc1-c1ccc(Cl)cc1,-7.45%
7,CS(=O)(=O)N1CCC(Nc2ccnc3ccc(Cl)cc23)CC1,54.3%
8,CSCC(=O)NS(=O)(=O)c1ccc(C#N)c(C(F)(F)F)c1,17.2%
9,COc1cc2ccn(CCS(C)(=O)=O)c(=O)c2cc1F,18.5%
10,O=C(O)c1ccc(F)c(S(=O)(=O)Nc2c(F)cccc2-n2cccn2)c1,-5.59%
11,NC(=O)C1CCN(C(=O)NCc2ccccc2Cn2cncn2)CC1,3.98%
12,CNc1cc(N2CCCC2CNCc2ccccn2)ncn1 (stereo unspecified),7.31%
13,Cc1cc(C)n(C2CCCN(C(=O)c3ccc(F)cc3F)C2)n1 (stereo unspecified),0.743%
14,CC(C)c1nnc(CN2CCC3(CC2)Nc2ccccc2NC3=O)o1,-1.48%
15,CCCN1CC2(CCN(C)CC2)CC1C(=O)NCCn1cccn1 (stereo unspecified),-5.46%
16,Cc1ccccc1-n1cc(CNc2ncnc3c2CCNCC3)cn1,1.25%
17,CS(=O)(=O)c1ccc(-c2cc(C3CC3)c(C#N)c(N)n2)cc1,-8.11%
18,c1ccc2oc(N3CCCC4(CCOC4)C3)nc2c1 (stereo unspecified),-6.27%
19,c1ccn2c(C3CCCN(c4ncnc5c4CCNC5)C3)nnc2c1 (stereo unspecified),-7.94%
20,Cc1ccccc1CN1CCN(C(=O)CN2CCOC2=O)CC1,-8.03%
21,CC(C)[C@@H](N)C(=O)NCc1cccnc1N1CCc2ccccc2C1,11%

row,Compound,cytotoxicity at 10 µM
1,COc1ccc(F)c(F)c1CN1CCN(CC(C)C)C(=O)C1C (stereo unspecified),-6.29%
2,CN(C)c1ccccc1C(=O)N1C[C@@H](CN2CCOCC2)[C@@H](CO)C1,-4.09%
3,CC(C)c1n[nH]c(C2CN(C(=O)c3cc(C4CC4)[nH]n3)CCO2)n1 (stereo unspecified),-5.95%
4,CCn1ccnc1CN1CCCN(C(=O)Cn2nc(C)cc2C)CC1,-0.505%
5,Cc1ccccc1NC(=O)c1cncc(C2CCNCC2)n1,1.54%
6,CCOc1ccc(Br)cc1-c1cc(N)[nH]n1,-2.97%
7,Fc1ccc(C2(CNC3=NCCCN3)CCC2)cc1,7.2%
8,O=C1NC(c2ccccc2)=N[C@@]12CC[C@@H]1CN(Cc3ccccc3)C[C@@H]12,-5.23%
9,CN(C)C(=O)CN1CCC2(CCN(Cc3nccs3)CC2)C1=O,1.31%
10,O=S(=O)(C1CC1)N1CCO[C@H]2[C@H](Oc3cccnc3)CC[C@@H]21,-0.24%
11,Cc1n[nH]c2ncc(CNC3CCN(Cc4ccccn4)CC3)cc12,7.14%
12,Cc1noc(C)c1CN1CCN(C)c2ncccc2C1,-77%
13,Cc1ccc(CNC(=O)c2nc3c(o2)CN(C(=O)c2cccnc2)C3)o1,0.109%
14,Cc1nc(CN2C[C@@H]3CN(C(=O)C4(C#N)CC4)C[C@@H]3C2=O)cs1,-70.7%
15,CN(Cc1cccnc1)C1CC2(CCN(c3ncccn3)CC2)C1,-3.31%
16,Oc1cccc(CN2C[C@@H]3CC[C@H]2CN(Cc2ccncc2)C3)c1,-131%
17,COCCC(=O)N1C[C@@H]2CC[C@H]1CN(C1Cc3ccccc3C1)C2,-7.43%
18,Cc1cc(C(=O)NC2CCC3(CCC(=O)N3)CC2)no1 (stereo unspecified),4.23%
